Measurements as given in ChEMBL document CHEMBL5325511, “Discovery of N-(4-(Aminomethyl)phenyl)-5-methylpyrimidin-2-amine Derivatives as Potent and Selective JAK2 Inhibitors” (ACS Med Chem Lett, 2023).

Legend:
[1] = biological target: Tyrosine-protein kinase JAK2 (Mus musculus, UniProt Q62120, V617F); test: Inhibition of JAK2 V617F mutant in mouse BaF3 cells; format: cell-based
Outline: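 Cell proliferation assay. IC50 is the concentration that inhibits proliferation by 50%, taken from dose–response curves. Mean ± SEM of at least three independent experiments.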

[2] = Metabolic stability in human liver microsomes assessed as half life; format: ADME, Microsome
BaF3 [3] = test: Induction of cell cycle arrest in mouse BaF3 cells harbouring JAK2 […] mutant assessed as accumulation of cells at G2/M phase at 0.5 nM incubated for 24 hrs by propidium iodide staining based flow cytometry analysis (reference value: 9.34 %); format: functional
BaF3 [4] = test: Induction of cell cycle arrest in mouse BaF3 cells harbouring JAK2 […] mutant assessed as accumulation of cells at S phase at 0.5 nM incubated for 24 hrs by propidium iodide staining based flow cytometry analysis (reference value: 33.80 %); format: functional
BaF3 [5] = test: Induction of cell cycle arrest in mouse BaF3 cells harbouring JAK2 […] mutant assessed as accumulation of cells at G0/G1 phase at 2 nM incubated for 24 hrs by propidium iodide staining based flow cytometry analysis (reference value: 56.85 %); format: functional
BaF3 [6] = test: Induction of cell cycle arrest in mouse BaF3 cells harbouring JAK2 […] mutant assessed as accumulation of cells at G2/M phase at 2 nM incubated for 24 hrs by propidium iodide staining based flow cytometry analysis (reference value: 9.34 %); format: functional
BaF3 [7] = test: Induction of cell cycle arrest in mouse BaF3 cells harbouring JAK2 […] mutant assessed as accumulation of cells at G2/M phase at 4 nM incubated for 24 hrs by propidium iodide staining based flow cytometry analysis (reference value: 9.34 %); format: functional
BaF3 [8] = test: Induction of cell cycle arrest in mouse BaF3 cells harbouring JAK2 […] mutant assessed as accumulation of cells at G2/M phase at 8 nM incubated for 24 hrs by propidium iodide staining based flow cytometry analysis (reference value: 9.34 %); format: functional
BaF3 [9] = test: Induction of cell cycle arrest in mouse BaF3 cells harbouring JAK2 […] mutant assessed as accumulation of cells at S phase at 8 nM incubated for 24 hrs by propidium iodide staining based flow cytometry analysis (reference value: 33.80 %); format: functional
BaF3 [10] = test: Induction of cell cycle arrest in mouse BaF3 cells harbouring JAK2 […] mutant assessed as accumulation of cells at G2/M phase at 16 nM incubated for 24 hrs by propidium iodide staining based flow cytometry analysis (reference value: 9.34 %); format: functional
BaF3 [11] = test: Induction of cell cycle arrest in mouse BaF3 cells harbouring JAK2 […] mutant assessed as accumulation of cells at S phase at 16 nM incubated for 24 hrs by propidium iodide staining based flow cytometry analysis (reference value: 33.80 %); format: functional
BaF3 [12] = test: Induction of apoptosis in mouse BaF3 cells harbouring JAK2 V617F mutant assessed as viable cells at 20 nM incubated for 24 hrs by Annexin V / propidium iodide staining based flow cytometry analysis (reference value: 72.8 %); format: functional; conditions: read-out: Activity
Outline: (§1)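 Ba/F3 JAK2V617F cells exposed to compound at 20, 40, 80, 160 and 320 nM, then analysed for apoptosis by flow cytometry. Significance vs control by Dunnett's t test.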

BaF3 [13] = test: Induction of apoptosis in mouse BaF3 cells harbouring JAK2 V617F mutant assessed as early apoptotic cells at 20 nM incubated for 24 hrs by Annexin V / propidium iodide staining based flow cytometry analysis (reference value: 14.4 %); format: functional; outline: as §1
BaF3 [14] = test: Induction of apoptosis in mouse BaF3 cells harbouring JAK2 V617F mutant assessed as viable cells at 40 nM incubated for 24 hrs by Annexin V / propidium iodide staining based flow cytometry analysis (reference value: 72.8 %); format: functional; conditions: read-out: Activity; outline: as §1
BaF3 [15] = test: Induction of apoptosis in mouse BaF3 cells harbouring JAK2 V617F mutant assessed as early apoptotic cells at 40 nM incubated for 24 hrs by Annexin V / propidium iodide staining based flow cytometry analysis (reference value: 14.4 %); format: functional; outline: as §1
BaF3 [16] = test: Induction of apoptosis in mouse BaF3 cells harbouring JAK2 V617F mutant assessed as late apoptotic cells at 40 nM incubated for 24 hrs by Annexin V / propidium iodide staining based flow cytometry analysis (reference value: 12.2 %); format: functional; outline: as §1
BaF3 [17] = test: Induction of apoptosis in mouse BaF3 cells harbouring JAK2 V617F mutant assessed as early apoptotic cells at 80 nM incubated for 24 hrs by Annexin V / propidium iodide staining based flow cytometry analysis (reference value: 14.4 %); format: functional; outline: as §1
BaF3 [18] = test: Induction of apoptosis in mouse BaF3 cells harbouring JAK2 V617F mutant assessed as necrotic cells at 80 nM incubated for 24 hrs by Annexin V / propidium iodide staining based flow cytometry analysis (reference value: 0.64 %); format: functional; outline: as §1
BaF3 [19] = test: Induction of apoptosis in mouse BaF3 cells harbouring JAK2 V617F mutant assessed as early apoptotic cells at 160 nM incubated for 24 hrs by Annexin V / propidium iodide staining based flow cytometry analysis (reference value: 14.4 %); format: functional; outline: as §1
BaF3 [20] = test: Induction of apoptosis in mouse BaF3 cells harbouring JAK2 V617F mutant assessed as necrotic cells at 160 nM incubated for 24 hrs by Annexin V / propidium iodide staining based flow cytometry analysis (reference value: 0.64 %); format: functional; outline: as §1
BaF3 [21] = test: Induction of apoptosis in mouse BaF3 cells harbouring JAK2 V617F mutant assessed as early apoptotic cells at 320 nM incubated for 24 hrs by Annexin V / propidium iodide staining based flow cytometry analysis (reference value: 14.4 %); format: functional; outline: as §1
BaF3 [22] = test: Induction of apoptosis in mouse BaF3 cells harbouring JAK2 V617F mutant assessed as necrotic cells at 320 nM incubated for 24 hrs by Annexin V / propidium iodide staining based flow cytometry analysis (reference value: 0.64 %); format: functional; outline: as §1
[23] = Selectivity ratio of IC50 for FLT3 (unknown origin) to IC50 for JAK2 (unknown origin)

Chain of Tyrosine-protein kinase JAK2 (Q62120 as listed by the source V617F): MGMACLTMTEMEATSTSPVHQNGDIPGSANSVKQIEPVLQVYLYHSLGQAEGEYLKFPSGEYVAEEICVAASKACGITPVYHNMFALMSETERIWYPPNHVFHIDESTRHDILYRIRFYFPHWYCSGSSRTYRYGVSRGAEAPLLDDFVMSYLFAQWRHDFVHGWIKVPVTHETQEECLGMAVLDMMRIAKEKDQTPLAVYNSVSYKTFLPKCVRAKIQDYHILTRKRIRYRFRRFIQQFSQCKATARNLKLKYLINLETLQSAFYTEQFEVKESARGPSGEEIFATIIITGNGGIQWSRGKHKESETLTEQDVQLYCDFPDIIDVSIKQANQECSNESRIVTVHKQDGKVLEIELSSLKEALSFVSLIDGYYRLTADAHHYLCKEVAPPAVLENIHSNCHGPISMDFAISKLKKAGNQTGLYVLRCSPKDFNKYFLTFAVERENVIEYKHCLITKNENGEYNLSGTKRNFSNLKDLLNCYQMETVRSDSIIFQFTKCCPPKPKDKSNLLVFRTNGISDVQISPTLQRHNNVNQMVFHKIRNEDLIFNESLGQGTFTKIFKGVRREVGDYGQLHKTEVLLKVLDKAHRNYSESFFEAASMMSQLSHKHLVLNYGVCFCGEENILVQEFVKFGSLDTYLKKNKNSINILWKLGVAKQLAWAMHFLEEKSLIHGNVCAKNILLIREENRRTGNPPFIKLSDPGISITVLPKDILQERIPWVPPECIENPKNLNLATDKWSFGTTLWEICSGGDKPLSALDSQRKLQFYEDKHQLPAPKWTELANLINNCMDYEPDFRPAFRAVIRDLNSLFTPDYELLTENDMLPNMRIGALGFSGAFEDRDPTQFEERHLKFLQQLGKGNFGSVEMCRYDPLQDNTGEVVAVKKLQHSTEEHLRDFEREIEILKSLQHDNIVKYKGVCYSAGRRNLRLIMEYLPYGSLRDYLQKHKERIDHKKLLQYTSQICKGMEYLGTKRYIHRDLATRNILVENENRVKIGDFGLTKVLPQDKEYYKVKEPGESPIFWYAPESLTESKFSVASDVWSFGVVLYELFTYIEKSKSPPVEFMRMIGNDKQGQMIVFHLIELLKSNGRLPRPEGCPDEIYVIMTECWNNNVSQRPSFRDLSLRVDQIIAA

SMILES | half-life [2] [min] | Activity (BaF3 [3]) [%] | Activity (BaF3 [4]) [%] | Activity (BaF3 [5]) [%] | Activity (BaF3 [6]) [%] | Activity (BaF3 [7]) [%] | Activity (BaF3 [8]) [%] | Activity (BaF3 [9]) [%] | Activity (BaF3 [10]) [%] | Activity (BaF3 [11]) [%] | viability at 0.02 µM (BaF3 [12]) [%] | Activity (BaF3 [13]) [%] | viability at 0.04 µM (BaF3 [14]) [%] | Activity (BaF3 [15]) [%] | Activity (BaF3 [16]) [%] | Activity (BaF3 [17]) [%] | Activity (BaF3 [18]) [%] | Activity (BaF3 [19]) [%] | Activity (BaF3 [20]) [%] | Activity (BaF3 [21]) [%] | other results
C=CS(=O)(=O)NCc1ccc(Nc2ncc(C)c(-c3cnn(C(C)C)c3)n2)cc1 | > 120 | 9.03 | 31.74 | 61.14 | 8.29 | 7.62 | 8.38 | 27.77 | 9.93 | 20.76 | 53.7 | 24.7 | 44.1 | 26.4 | 26.2 | 35.7 | 3.39 | 37.5 | 3.8 | 31 | IC50 [1]: 0.0253 µM; Activity (BaF3 [22]): 4.33%; Ratio IC50 [23]: 93.4
Cc1cnc(Nc2ccc3c(c2)CCN(C(=O)/C=C/CN(C)C)C3)nc1-c1cnn(C(C)C)c1 | 54.6 | 9.64 | 34.4 | 56.54 | 15.52 | 9.33 | 8.98 | 32.2 | 8.95 | 31.63 | 68.6 | 18.4 | 61.1 | 22.4 | 15.6 | 33.2 | 2.64 | 48.1 | 1.89 | 47 | IC50 ([1]; baf3): 0.041 µM; Activity (BaF3 [22]): 3.48%; Ratio IC50 [23]: 20.7
